Compound activity from PubChem.
Hits are enriched below; roughly 2.8% of the tested compounds scored in any of these assays.
CAL PDZ FP-1: blocks peptide binding to human CAL PDZ domain | inhibition, % at 20 µM | actives 0.02% (n = 330,000) | AID 504414 | purified CAL PDZ, TMR-peptide fluorescence polarization, 1 h;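 active = highest replicate inhibition of at least 40%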;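 also: plate controls were DMSO neutral control wells for no effect and unlabeled competitor peptide control wells for full effect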
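material = purified tagged CAL PDZ domain construct (CerCALP) | compound dosing = 20 µM, one dose | times = 1 h at RT | measured by = fluorescence polarization from S- and P-plane intensities, G-factor corrected | read-out = inhibition from polarization loss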
CAL PDZ FP-2: inhibitors of human CAL PDZ peptide binding. Q9HD26. purified CAL PDZ, TMR-peptide fluorescence polarization, 1 h. inhibition, % at 24.9 µM. actives 0.92% (n = 300,000). AID 602252;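 active = mean inhibition of at least 30% with at least half of replicates also reaching 30%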;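 also: 0% = DMSO neutral control and 100% = excess unlabeled competitor peptide PRC23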
SR-BI uptake up: activators of SR-BI mediated HDL lipid uptake; activation, % at 12.5 µM; CHO ldlA[mSR-BI] cells, DiI-HDL uptake fluorescence, 3 h; 100 = double the neutral-control signal; AID 504775; actives 0.096% (n = 320,000);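 active = mean replicate activation of at least 60% and every replicate at or above 60%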;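 also: 0% = median plate neutral-control signal and 100% = twice that signal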
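Assay system: CHO ldlA[mSR-BI] cells, LDL receptor-null, SR-BI overexpressing; medium: Ham's F12 with 0.5% BSA, HEPES 25 mM, pH 7.4; also added: DiI-HDL 10 µg/mL; timing: 3 h uptake period with compound, 37 °C; signal: DiI fluorescence, bottom read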
dFosB act: activators of mouse delta FosB homodimer. P13346. purified delta FosB, TAMRA-CDK5 oligo fluorescence polarization; percent of positive-control signal above neutral wells. activation, % at 25 µM. actives 0.99% (n = 340,000);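 active = mean activation above about 17%, with every replicate also reaching it, limit read from the data, passing the limit was not always enough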
Target sequence (P13346 whole entry, looked up): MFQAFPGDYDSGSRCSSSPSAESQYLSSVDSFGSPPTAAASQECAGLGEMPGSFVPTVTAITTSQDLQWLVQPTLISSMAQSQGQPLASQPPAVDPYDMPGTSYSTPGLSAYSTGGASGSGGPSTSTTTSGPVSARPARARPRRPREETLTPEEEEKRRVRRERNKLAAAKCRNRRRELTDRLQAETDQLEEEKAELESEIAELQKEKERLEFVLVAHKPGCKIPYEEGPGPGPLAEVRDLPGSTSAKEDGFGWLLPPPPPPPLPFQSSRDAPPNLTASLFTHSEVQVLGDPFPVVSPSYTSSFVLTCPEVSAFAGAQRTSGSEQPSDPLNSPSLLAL
SR-BI HDL uptake: mouse SR-BI HDL lipid transfer inhibition; Q61009; ldlA[mSR-BI] CHO cells, DiI-HDL uptake fluorescence, 3 h; inhibition, % at 12.5 µM; actives 0.96% (n = 320,000); AID 488896;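 active = mean replicate inhibition of at least 70% and a set share of replicates each scoring 70 or more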;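 also: 0% = median of neutral control wells and 100% = median of positive control wells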
* hit, by the source's call; / = no result shown.

SMILES | CAL PDZ FP-1 | CAL PDZ FP-2 | SR-BI uptake up | dFosB act | SR-BI HDL uptake
O=C(N/N=C/c1ccc(F)cc1)c1cc(-c2ccccn2)nc2ccccc12 | 0 | -3 | -30 | 4 | 30
O=C(c1noc2c1CCCC2)N1CCCC(N2CCN(c3ccccc3F)CC2)C1 (centres undefined) | -1 | -1 | -73 | -6 | 73*
Oc1ccc(/C=N/Nc2cc(N3CCCC3)nc(N3CCCC3)n2)cc1 | 0 | 3 | -43 | 13 | 43
COc1ccc(Cn2c(=O)c3[nH]cnc3n(-c3ccc(C)cc3)c2=O)cc1 | 0 | / | -3 | -3 | 3
CCSc1nnc(NC(=O)Cn2cnc3ccccc3c2=O)s1 | 0 | 4 | 3 | 2 | -3
COc1ccc(NC(=O)c2cc(OC)c(OC)c(OC)c2)cc1S(=O)(=O)N1CCCCC1 | -2 | -5 | -62 | -13 | 62
CCOC(=O)c1sc2nc(SC)nc(-c3ccc(Cl)cc3)c2c1N | -1 | -2 | -87 | 6 | 87*
COc1ccc(CC(=O)OCC(=O)NCc2ccccc2Cl)cc1OC | 0 | 0 | 80* | -6 | -80
O=C(Nc1cccc(-c2csc(Nc3ccc(Cl)cc3)n2)c1)c1cc([N+](=O)[O-])cc(C(F)(F)F)c1 | 0 | -1 | -127 | 12 | 127*
CCCCc1ccc(NC(=O)CSc2nnc(C)c(=O)n2N)cc1 | -1 | -4 | 9 | -2 | -9
CCOCCCNC(=O)N[C@H](C(=O)OC)C(C)CC (some centres undefined) | 0 | -6 | -5 | -2 | 5
CN(C(=O)c1cccc(NC(=O)Cc2ccc(NC(=O)C3CCCN(C(=O)C4CCCC4)C3)cc2)c1)C1CC1 (centres undefined) | 1 | -5 | -76 | -14 | 76*
COC(=O)NC(=C(Cl)Cl)S(=O)(=O)c1ccccc1 | 1 | 1 | 73* | -3 | -73
COc1ccc(-n2c(SCC(=O)Nc3ccccc3C)nc(O)c(Cc3ccccc3)c2=O)cc1 | 0 | 0 | 5 | -5 | -5
Cc1cc([N+](=O)[O-])nn1CC(=O)N(C)C1CCCCC1 | -1 | 54* | 11 | 6 | -11
COc1ccc(C(=O)Nc2oc(-c3ccccc3)c(-c3ccccc3)c2C#N)cc1OC | -1 | -4 | -82 | -15 | 82*
O=C(NCc1ccccc1Cl)c1cccc(NC2=NC3CS(=O)(=O)CC3S2)c1 (centres undefined) | -1 | / | -3 | -5 | 3
CNC(=S)Nc1cccc(-c2cnc3ccccc3n2)c1 | -2 | -4 | -1 | -17 | 1
Cc1cccc(C)c1NC(=S)NC(C)(C)CO | -1 | 79* | 13 | 1 | -13
CN(CC(=O)Nc1c(Cl)cccc1Cl)C(=O)C1CC(=O)N(Cc2ccccc2)C1 (centres undefined) | -1 | / | 8 | 4 | -8
COc1ccc(N(C)S(=O)(=O)c2cccc(C(=O)NCc3ccc(C)cc3)c2)cc1 | -1 | -1 | -13 | -20 | 13
COc1ccc2cc(C3=CCCC3(C)C(=O)O)ccc2c1 (centres undefined) | 1 | -6 | 6 | -6 | -6
CC(C)CNC(=S)NC1CCCC1 | / | 140* | -4 | 0 | 4
Nc1nc(COc2ccccc2C=O)nc(Nc2ccccc2)n1 | -1 | -2 | -8 | 59* | 8
[N-]=[N+]=NCCN1CCN(CCc2ccccc2)CCC1=O | -1 | -4 | -20 | -1 | 20
SMILES | CAL PDZ FP-1 | CAL PDZ FP-2 | SR-BI uptake up | dFosB act | SR-BI HDL uptake
O=C(NCCCCNC(=O)c1ccccc1F)c1ccccc1F | -1 | -5 | -75 | -1 | 75*
Cc1sc2nc(CN3CCN(c4ccc(O)cc4)CC3)[nH]c(=O)c2c1C | 1 | 45* | -3 | -9 | 3
CCC(=O)N1CN(S(=O)(=O)c2ccc(C)cc2)CC1C (centres undefined) | 0 | 42* | 0 | -5 | 0
O=C(Nc1cccnc1)c1cc(-c2ccccc2)on1 | / | 122* | 24 | -10 | -24
COc1ccc2nc(C)cc(N/N=C/c3ccccc3)c2c1 | 14 | / | -18 | -55 | 18
CCC(=O)N1CCc2cc(S(=O)(=O)NCCC(=O)NCc3ccc(F)cc3)ccc21 | 0 | 37* | -4 | -1 | 4
CCOc1ccccc1C=NNC(=O)CCCCC(=O)NN=Cc1ccccc1OCC | -1 | / | -81 | 1 | 81*
NC(=O)c1ccsc1NC(=O)CCS(=O)(=O)c1ccc(F)cc1 | -2 | -1 | 31 | -5 | -31
COC(CNC(=O)c1ccc(N2CCc3ccccc32)c([N+](=O)[O-])c1)OC | 0 | -2 | -29 | -7 | 29
O=C(Nc1ccc(F)cc1F)c1ccc(S(=O)(=O)N2CCCCC2)cc1 | 0 | 34* | -35 | -8 | 35
COc1cc2c(cc1OC)CN(c1nc(-c3cccnc3)nc3ccccc13)CC2 | -5 | 71* | -31 | 34* | 31
C#CCOCCOCCOCCNc1nc(N2CCN(C(=O)[C@H](CCCCN)n3cc([C@@H](N)C(C)CC)nn3)CC2)nc(N2CCN(C(=O)[C@H](Cc3cc4ccccc4[nH]3)n3cc([C@@H](N)C(C)CC)nn3)CC2)n1 (some centres undefined) | 0 | -2 | 24 | 63* | -24
CC1CCN(C(=O)c2[nH]cnc2C(=O)Nc2nccs2)CC1 | 0 | 4 | 10 | -3 | -10
CCCN(CC(=O)Nc1ccc(F)c(F)c1F)C(=O)c1cc([N+](=O)[O-])ccc1N1CCOCC1 | -3 | -7 | -18 | -4 | 18
CCOc1cc2[nH]c(=S)n(CCc3ccc(OC)c(OC)c3)c(=O)c2cc1OCC | -1 | 0 | -32 | -1 | 32
O/N=C/c1cccc[n+]1CCCCCC[n+]1ccccc1/C=N/O | -1 | 19 | 33 | -5 | -33
CN1CCN(CCCNC(=O)CN2C(=O)COc3ccccc32)CC1 | 0 | / | / | 2 | /
Cc1c(NC(=O)c2cc(-c3ccc(O)cc3)on2)c(=O)n(-c2ccccc2)n1C | -1 | 35* | 23 | -6 | -23
CCCCn1c(N)c(N(CC)C(=O)c2ccccc2F)c(=O)[nH]c1=O | 0 | 33* | 8 | 8 | -8
CCCn1nnnc1NCc1c(Cl)cccc1Cl | 0 | -2 | 15 | -1 | -15
COc1ccc(C(=O)Nc2nc3ccc(S(C)(=O)=O)cc3s2)cc1OC | / | 0 | -78 | 1 | 78*
O=C(COc1ccccc1[N+](=O)[O-])c1ccccc1 | 1 | -2 | -3 | -2 | 3
COc1ccc(N=Nc2c(C)[nH]c3ccccc23)cc1 | 2 | -2 | -88 | -10 | 88*
CN(C)S(=O)(=O)c1cccc(C(=O)Nc2ccccc2)c1 | -1 | 1 | -23 | -3 | 23
CCC(=O)c1ccc(OCC(=O)OCC(=O)NCCCc2ccccc2)cc1 | 1 | -4 | -24 | -11 | 24
Cc1ccc(S(=O)(=O)N(C)c2ccc(OCC(=O)NCC3(N(C)C)CCCCC3)cc2)cc1 | -1 | -5 | -83 | -2 | 83*
O=C(COC(=O)c1cc([N+](=O)[O-])ccc1NCCO)Nc1ccc2c(c1)OCO2 | -4 | -3 | -37 | 3 | 37
